# Measured values of several laboratories.
# Each line is one published result; the experiments were not run side by side.
Structure (SMILES),organism,test,system,setting,endpoint,result
C[C@@H]1[C@H](O)[C@@H](C)/C=C/C=C/C=C/C=C/C=C/C=C/C=C/[C@H](O[C@@H]2O[C@H](C)[C@@H](O)[C@H](N)[C@@H]2O)C[C@@H]2O[C@](O)(C[C@@H](O)C[C@@H](O)[C@H](O)CC[C@@H](O)C[C@@H](O)CC(=O)O[C@H]1C)C[C@H](O)[C@H]2C(=O)O,Aspergillus fumigatus,microbial growth,ATCC204305,,MIC,1.35 µM
Cc1ccn2c(C(=O)N3CCN(Cc4cn(-c5ccc([N+](=O)[O-])cc5)nn4)CC3)c(C)nc2c1,Leishmania major,"parasite growth, resazurin",,"72 h, promastigote",IC50,> 500 µM
CC1=NN(CNc2ccc(C(=O)O)cc2)C(=O)C1=NNn1c(-c2ccccc2)nc2ccccc2c1=O,Aspergillus fumigatus,"microbial growth, broth dilution",,,MIC,50.5 µM
C=CCn1c(-c2ccc([N+](=O)[O-])cc2)nc2ccccc21,Enterococcus faecalis,"microbial growth, broth dilution",ATCC29212,,MIC,64 µg/mL
CC1(C)S[C@@H]2[C@H](NC(=O)[C@H](N)c3ccccc3)C(=O)N2[C@H]1C(=O)O,Enterococcus faecalis,"microbial growth, agar dilution",ATCC33186,26.93 µM,inhibition,100%
CN(C)N1C(=O)c2ccccc2C1CB1OC(C)(C)C(C)(C)O1 (stereo not drawn),Leishmania major,parasite growth,,"intracellular, amastigote",IC50,94.6 µM
Cc1ccc2nc(-c3ccncc3)[nH]c2c1,Enterococcus faecalis,"microbial growth, broth dilution",ATCC29212,,MIC,64 µg/mL
Cc1ccn2c(C(=O)N3CCN(CCn4cc(-c5ccc(C(C)(C)C)cc5)nn4)CC3)c(C)nc2c1,Leishmania major,"parasite growth, resazurin",,"72 h, promastigote",IC50,15.1 µM
Cc1ccc2nc(-c3ccccc3O)[nH]c2c1,Enterococcus faecalis,"microbial growth, broth dilution",ATCC29212,,MIC,64 µg/mL
Cc1ccc(C)n1-c1ccc(-c2nnc(S)s2)cc1,Enterococcus faecalis,"microbial growth, broth dilution",ATCC14506,18 h,MIC,1 µg/mL
CCCCCCCCCCCCCCCCOP(=O)([O-])OCC[N+](C)(C)C,Leishmania major,"parasite growth, resazurin",,"72 h, promastigote",IC50,12.6 µM
C#CCCCCCCCCC=CCC(O)CC(O)CO (stereo not drawn),Aspergillus fumigatus,"microbial growth, resazurin",ATCC204305,,IC50,> 8 µg/mL
Cc1nc2ccc(Cl)cn2c1C(=O)N1CCN(Cc2cn(-c3ccc([N+](=O)[O-])cc3)nn2)CC1,Leishmania major,"parasite growth, resazurin",,"72 h, promastigote",IC50,> 250 µM
CC1=NN(CNc2ccc(O)cc2)C(=O)C1=NNn1c(-c2ccccc2)nc2ccccc2c1=O,Aspergillus fumigatus,"microbial growth, broth dilution",,,MIC,53.5 µM
Cc1ccc2nc(-c3ccc(Cl)c(Cl)c3)[nH]c2c1,Enterococcus faecalis,"microbial growth, broth dilution",ATCC29212,,MIC,16 µg/mL
CCCc1cn(CCN2CCN(C(=O)c3c(C)nc4cc(C)ccn34)CC2)nn1,Leishmania major,"parasite growth, resazurin",,"72 h, promastigote",IC50,176 µM
COc1ccc(-c2nc3ccccc3[nH]2)cc1O,Enterococcus faecalis,"microbial growth, broth dilution",ATCC29212,,MIC,64 µg/mL
C[C@@H](c1ncncc1F)[C@](O)(Cn1cncn1)c1ccc(F)cc1F,Acanthamoeba griffini,"parasite growth, resazurin",,96 h,IC50,0.29 µM
C=CCn1c(-c2ccc(Cl)c(Cl)c2)nc2ccccc21,Enterococcus faecalis,"microbial growth, broth dilution",ATCC29212,,MIC,64 µg/mL
Cc1nc2ccc(Cl)cn2c1C(=O)N1CCN(Cc2cn(-c3ccc(Br)cc3)nn2)CC1,Leishmania major,"parasite growth, resazurin",,"72 h, promastigote",IC50,33.6 µM
CC1=NN(CNc2ccc(Cl)cc2)C(=O)C1=NNn1c(-c2ccccc2)nc2ccccc2c1=O,Aspergillus fumigatus,"microbial growth, broth dilution",,,MIC,51.5 µM
